According to PMC7323586 (Journal of molecular biology, 2020):

Legend:
[1] = target: T1, B. subtilis XPRT (Bacillus subtilis, UniProt P42085); assay: DRaCALA binding of 32P-labeled alarmones to XPRT; conditions: for nH (Hill coefficient from binding curve): DRaCALA binding curve, ± standard error
How it was run: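 Purified hexahistidine-tagged B. subtilis XPRT at varied concentrations was mixed with 32P-labelled alarmone in 20 mM HEPES pH 8, 100 mM NaCl, 10 mM MgCl2. The label was added at 1:50–1:100 of the first synthesis elution fraction. After 10 min at room temperature, aliquots were spotted on nitrocellulose, dried ≥20 min and phosphorimaged. Fraction bound was edge-corrected and fitted to Y = (Bmax × X^h)/(Kd^h + X^h).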

[2] = target: T1, B. subtilis XPRT; assay: XPRT activity assay; type: biochemical; conditions: 1 mM PRPP, 50 μM xanthine; ± standard error
How it was run: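 Xanthine started the reaction, and XMP was followed at A252 for 10 min (Δε 5350 M−1cm−1). Initial-velocity slopes were normalized to uninhibited controls and fitted to Y = 1/(1 + (X/IC50)^n), with n reported as napp.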

[3] = target: T1, B. subtilis XPRT; assay: Size exclusion chromatography of XPRT with ppGpp in the mobile phase; conditions: 35 μM ppGpp in the mobile phase, XPRT at 10 or 20 μM
How it was run: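 Untagged (TEV-cleaved) XPRT at 10 or 20 μM was run on a Superose 12 column at 0.25 mL/min. The mobile phase was 20 mM HEPES pH 8, 300 mM NaCl, 10 mM MgCl2, with ppGpp at 35 μM final, after equilibration with ≥1 column volume. A280 traces were baseline-normalized. Predicted retention volumes (monomer 13.58, dimer 12.41) came from the 21038 Da molecular weight and a column standard curve.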

[4] = target: T1, B. subtilis XPRT; assay: biochemical
[5] = target: XPRT (Bacillus subtilis, UniProt P42085); assay: XPRT interaction with ppApp; type: binding; conditions: data not shown
[6] = tested on: (p)ppGpp^0 B. subtilis; assay: GTP levels by thin layer chromatography of 32P-orthophosphate-labeled cells; type: cell-based, Bacillus subtilis
[7] = tested on: B. subtilis; assay: B. subtilis viability assay; type: cell-based, Bacillus subtilis; conditions: (p)ppGpp^0 xpt mutant B. subtilis, 1 mM xanthine
How it was run: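 Strains were taken from single colonies, resuspended in S7 plus VILMTH amino acids, and spread on Spizizen casamino-acid agar for about 16 h at 30 °C. Cells were collected, diluted to OD600 0.01 in S7+VILMTH and grown to OD600 ≈ 0.2. After a t=0 sample, cultures were split and given 1 mM xanthine or water. Sampling was at 30, 60 and 120 min. Ten-fold dilutions were plated on LB for CFU/mL, in triplicate.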

T1 sequence (P42085 whole entry): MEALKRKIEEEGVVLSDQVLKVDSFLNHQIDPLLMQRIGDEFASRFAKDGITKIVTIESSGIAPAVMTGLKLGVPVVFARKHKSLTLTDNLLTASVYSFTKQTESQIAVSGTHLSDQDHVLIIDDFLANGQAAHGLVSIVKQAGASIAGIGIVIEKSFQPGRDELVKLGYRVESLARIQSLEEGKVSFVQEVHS
Sequence of XPRT (P42085 whole entry): as above

Row | Compound | Kd [1] [µM] | nH (Hill coefficient from binding curve) [1] | napp (apparent Hill coefficient from inhibition curve) [2] | other results
1 | Nc1nc2c(ncn2[C@@H]2O[C@H](COP(=O)(O)OP(=O)(O)O)[C@@H](OP(=O)(O)OP(=O)(O)O)[C@H]2O)c(=O)[nH]1 [ppGpp] | 0.95 ± 0.03 | 2.1 ± 0.1 | 1.7 ± 0.1 | effect on XPRT oligomeric state [3]: stabilized the dimeric XPRT population
2 | Nc1nc2c(ncn2[C@@H]2O[C@H](COP(=O)(O)OP(=O)(O)OP(=O)(O)O)[C@@H](OP(=O)(O)OP(=O)(O)O)[C@H]2O)c(=O)[nH]1 [pppGpp] | 9.6 ± 2.2 | 1.3 ± 0.2 | 1.5 ± 0.1 | Ki [4]: 2.5 µM
3 | Nc1nc2c(ncn2[C@@H]2O[C@H](COP(=O)(O)O)[C@@H](OP(=O)(O)OP(=O)(O)O)[C@H]2O)c(=O)[nH]1 [pGpp] | 0.76 ± 0.04 | 2.3 ± 0.2 | 1.6 ± 0.1 | 
4 | Nc1ncnc2c1ncn2[C@@H]1O[C@H](COP(=O)(O)OP(=O)(O)O)[C@@H](OP(=O)(O)OP(=O)(O)O)[C@H]1O [ppApp] |  |  |  | interaction with XPRT [5]: does not interact
5 | O=c1[nH]c(=O)c2nc[nH]c2[nH]1 [xanthine] |  |  |  | increase in (p)ppGpp^0 GTP levels ([6]; (p)ppGpp^0 B. subtilis during growth with xanthine): ~ 6 fold; GTP levels ([6]; (p)ppGpp^0 vs wild type B. subtilis, 1 mM xanthine, 30 min): elevated relative to wild type; viability (colony forming units) [7]: unaffected
